NR2E3 ag-1: NR2E3 (human) agonism; Q9Y5X4; GST-NR2E3/biotin-RetCOR TR-FRET, 1536-well; inhibition of corepressor binding, % at 4.78 µM; 320,000 compounds, 0.12% hits;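 active = percent inhibition above the cutoff of mean plus 3 SD of all tested compounds, set per screening campaign, cut at about 20% in these data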;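 note: 0% = DMSO wells and 100% = biotin wells as full block of FRET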
Target sequence (Q9Y5X4 whole entry, looked up): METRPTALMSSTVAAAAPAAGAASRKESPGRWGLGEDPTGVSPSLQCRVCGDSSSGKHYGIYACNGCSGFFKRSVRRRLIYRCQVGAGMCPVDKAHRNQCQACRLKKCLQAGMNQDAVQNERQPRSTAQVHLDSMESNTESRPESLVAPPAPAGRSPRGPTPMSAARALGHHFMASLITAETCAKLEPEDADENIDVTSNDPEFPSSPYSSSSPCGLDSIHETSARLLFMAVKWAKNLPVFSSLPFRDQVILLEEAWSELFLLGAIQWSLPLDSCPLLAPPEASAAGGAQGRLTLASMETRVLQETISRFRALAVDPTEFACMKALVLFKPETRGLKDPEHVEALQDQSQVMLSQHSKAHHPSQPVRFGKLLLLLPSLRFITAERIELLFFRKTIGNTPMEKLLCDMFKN
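Test system – NR2E3–RetCOR corepressor complex · Quantity – NR2E3 fusion 1.35 nM · Buffer or medium – Tris pH 7.5 · Incubation – Compound–protein incubation for 5 h at 4 °C · Technique – TR-FRET, Eu(K)-anti-GST donor, streptavidin-D2 acceptor, ex 340, em 617/671 nm · Evaluation – percent inhibition of 671/617 nm emission ratio versus biotin and DMSO controls · Plate – 1536-well format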
SMARCA2 act: activators of SMARCA2 function; MG213 cells, MMTV-luciferase reporter, dexamethasone, overnight; activation, % at 9.1 µM; 370,000 compounds, 1% hits; AID 652017; in the data active = activation above about 7.8%;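 note: 0% = vehicle wells and 100% = reference activator wells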
DAX1 inh-1: inhibits human nuclear receptor DAX1. P51843. HEK293 Gal4-DAX1 luciferase reporter, luminescence. inhibition, % at 6.75 µM. 340,000 compounds, 0.99% hits;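 active = inhibition above the mean over all tested compounds plus 3 SD, cut at about 4.2% in these data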;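 note: 0% = DAX1-transfected cells with DMSO and 100% = empty-vector control cells with DMSO; inhibition shows as a rise in luminescence from relieved DAX1 repression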
Target sequence (P51843 207-470 limits assumed): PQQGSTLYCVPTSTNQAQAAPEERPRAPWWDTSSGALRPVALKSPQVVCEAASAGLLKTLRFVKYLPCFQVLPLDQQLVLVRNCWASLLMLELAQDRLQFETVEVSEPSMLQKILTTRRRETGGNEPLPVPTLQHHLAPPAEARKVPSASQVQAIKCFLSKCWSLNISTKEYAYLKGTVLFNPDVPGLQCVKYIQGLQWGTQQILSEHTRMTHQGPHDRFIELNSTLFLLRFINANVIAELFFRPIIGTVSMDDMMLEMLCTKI
DAX1 inh-2: blocks DAX1 repression of SF-1 activated StAR promoter; HEK293T StAR-luciferase reporter, SF-1/DAX-1 repression relief; inhibition, % at 6.8 µM; 370,000 compounds, 1.1% hits;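 active = inhibition above the mean over all tested compounds plus 3 SD, cut at about 3.6% in these data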;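 note: 0% = DAX-1 cells with DMSO and 100% = cells lacking DAX-1 with DMSO; higher inhibition means more luminescence from relief of DAX-1 repression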
NR2E3 ag-2: human photoreceptor-specific nuclear receptor agonism; inhibition of corepressor binding, % at 3.98 µM; Q9Y5X4; CHO-S Gal4-NCOR/VP16-NR2E3 two-hybrid, luciferase; 360,000 compounds, 0.35% hits;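 active = inhibition above the mean of all tested compounds plus 3 SD, cut at about 70% in these data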;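 note: 0% = DMSO with NR2E3 transfected cells and 100% = cells lacking NR2E3 construct; higher means lower luciferase signal from less NR2E3 corepressor binding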
JMJD2C inh: inhibitors of human GASC-1 (JMJD2C) demethylase | Q9H3R0 | GST-JMJD2C(1-420) H3K9me3 demethylation, DELFIA europium | inhibition, % at 2.35 µM | 330,000 compounds, 0.069% hits | AID 2099;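 active = more than half of a compound's replicate wells show inhibition beyond 50%, single wells judged on their own value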;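 note: signal counts dimethyl H3K9 product captured on neutravidin plate; 0% = median of DMSO wells and 100% = 0.3 times that DMSO median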
* = called active by the depositor. Compounds with a hit are over-represented: about 3.2% of the library has one in this group of screens.

`N=C1C(=O)OCC1c1ccccc1NC(=O)Nc1ccccc1` (stereo not drawn) gave NR2E3 ag-1 1, SMARCA2 act -2, DAX1 inh-1 7.1*, DAX1 inh-2 1, NR2E3 ag-2 -38 and JMJD2C inh -5.
O=C(c1cc(-c2cccc(O)c2)on1)N1CCCCCC1 was read as NR2E3 ag-1 4, SMARCA2 act -1, DAX1 inh-1 3, DAX1 inh-2 2, NR2E3 ag-2 -105 and JMJD2C inh -2.
O=c1[nH]n(-c2ccc(F)cc2)c2ncccc12 was read as NR2E3 ag-1 -8, SMARCA2 act 1, DAX1 inh-1 0, DAX1 inh-2 0, NR2E3 ag-2 -29 and JMJD2C inh 4.
Cn1c(NC(=O)C[n+]2cc(-c3ccc(F)cc3)n3c2CCC3)cc(=O)n(C)c1=O was read as NR2E3 ag-1 -4, SMARCA2 act -5, DAX1 inh-1 2, DAX1 inh-2 0, NR2E3 ag-2 22 and JMJD2C inh -15.
`Cc1ccccc1NC(=O)C[C@H]1CC[C@H]2[C@@H](COc3ccc(NC(=O)Nc4ccccc4)cc3C(=O)N2C)O1` gave SMARCA2 act -3 and DAX1 inh-2 1.
Screening CC(=O)Nc1ccc2c(c1)Cc1c(F)cccc1-2 returned SMARCA2 act 8, DAX1 inh-1 2, DAX1 inh-2 4.3* and NR2E3 ag-2 -41.
`Cc1cccc(S(=O)(=O)Nc2ccc(-c3nc4ccc(C)cc4s3)cc2)c1` gave NR2E3 ag-1 1, SMARCA2 act 0, DAX1 inh-1 3, DAX1 inh-2 4.2*, NR2E3 ag-2 -122 and JMJD2C inh -15.
CCOC(=O)C1CCN(c2cc(=O)n(C3CCCCC3)c(=O)[nH]2)CC1 was read as NR2E3 ag-1 2, SMARCA2 act 2, DAX1 inh-1 1, DAX1 inh-2 1, NR2E3 ag-2 -22 and JMJD2C inh 3.
For COc1ccc(N2C(=O)c3ccccc3NC23CCCC3)cc1 the results were NR2E3 ag-1 1, SMARCA2 act 5, DAX1 inh-1 0, DAX1 inh-2 4.5*, NR2E3 ag-2 -125 and JMJD2C inh 9.
`Cc1cc(CNC(=O)Cn2nc(C)c([N+](=O)[O-])c2C)c2ccccc2n1` gave NR2E3 ag-1 1, SMARCA2 act -1, DAX1 inh-1 0, DAX1 inh-2 4.3*, NR2E3 ag-2 -10 and JMJD2C inh -3.
`COc1ccc(CNC(=O)c2ccc3c(c2)N(C)CCS3)cc1` gave NR2E3 ag-1 2, SMARCA2 act 0, DAX1 inh-1 1, DAX1 inh-2 0, NR2E3 ag-2 -26 and JMJD2C inh 8.
For c1ccc(Oc2ccc(-c3ccn[nH]3)cc2)cc1 the results were NR2E3 ag-1 2, SMARCA2 act 5, DAX1 inh-1 4.6*, DAX1 inh-2 1, NR2E3 ag-2 -154 and JMJD2C inh 7.
`COC(=O)C1C(=O)c2c([nH]c(C(=O)OCC3CCCO3)c2C)CC1C` (stereo not drawn) gave NR2E3 ag-1 6, SMARCA2 act 2, DAX1 inh-1 5.8*, DAX1 inh-2 3, NR2E3 ag-2 -122 and JMJD2C inh -4.
Screening CCNC(=O)C[C@H]1CC[C@H]2[C@@H](COc3ccc(NC(=O)c4ccc5c(c4)OCO5)cc3C(=O)N2C)O1 returned SMARCA2 act -4 and DAX1 inh-2 1.
For COC(=O)[C@@]12CCCCC3=C1N(CCC3)C(=O)[C@H]2CC(=O)N1CCCC1 the results were SMARCA2 act 1 and DAX1 inh-2 1.
For CCn1c2ccccc2c2nnc(SCC(N)=O)nc21 the results were NR2E3 ag-1 -1, SMARCA2 act 3, DAX1 inh-1 1, DAX1 inh-2 0, NR2E3 ag-2 -34 and JMJD2C inh -10.
Screening Cc1nn(-c2nc3ccccc3[nH]2)c(N)c1-c1ccccc1 returned NR2E3 ag-1 -7, SMARCA2 act 3, DAX1 inh-1 1, DAX1 inh-2 3.7*, NR2E3 ag-2 -134 and JMJD2C inh 4.
O=C(NC1CCCCCC1)c1ccc(CN2CCOCC2)cc1 was read as NR2E3 ag-1 -2, SMARCA2 act 6, DAX1 inh-1 4.6*, DAX1 inh-2 1, NR2E3 ag-2 -69 and JMJD2C inh -2.
`c1ccc(CN2CCN(Cc3nnc(-c4ccccc4)o3)CC2)cc1` gave NR2E3 ag-1 2, SMARCA2 act 7.9*, DAX1 inh-1 0, DAX1 inh-2 0, NR2E3 ag-2 -4 and JMJD2C inh -4.
`CC(OC(=O)c1ccc(Cl)nc1)C(=O)NC1(C#N)CCCCC1` (stereo not drawn) gave NR2E3 ag-1 0, SMARCA2 act 1, DAX1 inh-1 4.5*, DAX1 inh-2 -1, NR2E3 ag-2 3 and JMJD2C inh 0.
`Cc1ccc(S(=O)(=O)N[C@@H](CC(C)C)C(=O)N2CCC(C(=O)N[C@@H](Cc3ccccc3)C(=O)O)CC2)cc1` gave NR2E3 ag-1 1, SMARCA2 act 0, DAX1 inh-1 6.9*, DAX1 inh-2 0, NR2E3 ag-2 -12 and JMJD2C inh 44.
Screening CC(=O)N1N=C(c2ccc(C)cc2)OC1c1ccc(C(C)C)cc1 (stereo not drawn) returned NR2E3 ag-1 6, SMARCA2 act 4, DAX1 inh-1 4.5*, DAX1 inh-2 1, NR2E3 ag-2 -26 and JMJD2C inh -2.
For CCOc1ccc(NC(=O)c2ccc(CNc3c(N4CCCC4)c(=O)c3=O)cc2)cc1 the results were NR2E3 ag-1 2, SMARCA2 act 5, DAX1 inh-1 2, DAX1 inh-2 0, NR2E3 ag-2 -11 and JMJD2C inh 0.
For CC(C)(C)N1Cc2nnn(Cc3ccccc3)c2-c2cc(N3CCCCC3)ccc2S1(=O)=O the results were SMARCA2 act 2 and DAX1 inh-2 -2.
CCCCN(C)C(=O)c1ccc2c(c1)N(CC)C(=O)c1ccccc1S2=O (stereo not drawn) was read as NR2E3 ag-1 2, SMARCA2 act 0, DAX1 inh-1 4.7*, DAX1 inh-2 0, NR2E3 ag-2 -14 and JMJD2C inh -7.
`Cc1ccc(N2CCN(C(=O)c3cn(CC4CCCCC4)nn3)C(C)C2)cc1` (stereo not drawn) gave NR2E3 ag-1 3, SMARCA2 act 4, DAX1 inh-1 1, DAX1 inh-2 4.3*, NR2E3 ag-2 -104 and JMJD2C inh -13.
Cc1ccc(S(=O)(=O)N2C[C@H]3[C@H]4C(=O)N(c5ccccc5)C(=O)[C@H]4CC(=O)[C@H]3[C@@H]2c2cccc3ccccc23)cc1 was read as SMARCA2 act -5, DAX1 inh-2 4.3* and NR2E3 ag-2 -8.
Screening COc1ccc(C(=O)NNC2CC(=O)N(Cc3ccccc3)C2=O)cc1OC (stereo not drawn) returned NR2E3 ag-1 -3, SMARCA2 act 7.9*, DAX1 inh-1 1, DAX1 inh-2 0, NR2E3 ag-2 -5 and JMJD2C inh 2.
For COc1ccc(Cl)cc1S(=O)(=O)N1CCN(C(=O)CSc2nc3ccccc3nc2N2CCCC2)CC1 the results were SMARCA2 act -2 and DAX1 inh-2 -2.

Assay outcomes (PubChem)
